Assay results published in ChEMBL document CHEMBL5724801, “EUbOPEN Chemogenomics Library - Multiplex” (2024).
“And” between values parts separate entries of the source, which are not always exact repeats. Identical values can stand only once.

Test system: HEK-293T
Experiment: Multiplex assay against HEK293T
Type: toxicity, cell-based
Conditions: human
Outline: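 Phenotypes for tubulin, mitochondrial mass and membrane permeability are expressed as per cents of healthy-nucleus cells. Cells were stained live at seeding with Hoechst33342, BioTracker Green Microtubule Cytoskeleton Dye, MitoTracker Red and Annexin V Alexa Fluor 680, then imaged after compound addition on a CQ1 microscope at 37°C and 5% CO2. Machine-learning gating in CellPathfinder separated Hoechst high-intensity objects from normal cells, divided normal cells by nuclear state (healthy, pyknosed, fragmented) and divided pyknosed cells into mitotic or apoptotic.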

[1] = 12 h, 1 µM, compound concentration 1 uM
[2] = 12 h, 10 µM, compound concentration 10 uM
[3] = 24 h, 1 µM, compound concentration 1 uM
[4] = 24 h, 10 µM, compound concentration 10 uM
[5] = 48 h, 1 µM, compound concentration 1 uM
[6] = 48 h, 10 µM, compound concentration 10 uM

Compound: COc1ccc(Cl)cc1[C@]1(F)C(=O)Nc2cc(C(F)(F)F)ccc21 [FLINDOKALNER]
- Population Apoptotic (%) [1]: 8.33% and 8.73%
- Population Fragmented Nuclei (%) [1]: 2.3% and 5.16%
- Population Hoechst High Intensity Objects (%) [1]: 0%
- Population Membrane Permeable-Phenotype (%) [1]: 0.56% and 0%
- Population Mitochondria Different-Phenotype (%) [1]: 45.76% and 33.33%
- Population Mitotic Cells (%) [1]: 91.67% and 91.27%
- Population Normal (%) [1]: 100%
- Population Pyknosed Nuclei (%) [1]: 39.47% and 81.29%
- Total Cell Count [1]: 304 and 155
- Population Apoptotic (%) [2]: 11.41% and 18.18%
- Population Fragmented Nuclei (%) [2]: 2.47% and 3.73%
- Population Hoechst High Intensity Objects (%) [2]: 0.54% and 0%
- Population Membrane Permeable-Phenotype (%) [2]: 0.48% and 0%
- Population Mitochondria Different-Phenotype (%) [2]: 38.16% and 26.32%
- Population Mitotic Cells (%) [2]: 88.59% and 81.82%
- Population Normal (%) [2]: 99.46% and 100%
- Population Pyknosed Nuclei (%) [2]: 40.82% and 82.09%
- Total Cell Count [2]: 367 and 134
- Population Apoptotic (%) [3]: 16.18% and 15.32%
- Population Fragmented Nuclei (%) [3]: 1.01% and 6.17%
- Population Hoechst High Intensity Objects (%) [3]: 0%
- Population Membrane Permeable-Phenotype (%) [3]: 3.37% and 0%
- Population Mitochondria Different-Phenotype (%) [3]: 17.98% and 10.71%
- Population Mitotic Cells (%) [3]: 83.82% and 84.68%
- Population Normal (%) [3]: 100%
- Population Pyknosed Nuclei (%) [3]: 27.36% and 76.54%
- Population Tubulin-Different-Phenotype (%) [3]: 11.8% and 10.71%
- Population Apoptotic (%) [4]: 13.79% and 23.64%
- Population Fragmented Nuclei (%) [4]: 2.57% and 5.62%
- Population Healthy Nuclei (%) [4]: 68.77% and 25.62%
- Population Hoechst High Intensity Objects (%) [4]: 0.2% and 0%
- Population Membrane Permeable-Phenotype (%) [4]: 0.86% and 0%
- Population Mitochondria Different-Phenotype (%) [4]: 23.28% and 12.2%
- Population Mitotic Cells (%) [4]: 86.21% and 76.36%
- Population Normal (%) [4]: 99.8% and 100%
- Population Pyknosed Nuclei (%) [4]: 28.66% and 68.75%
- Population Fragmented Nuclei (%) [5]: 2.21% and 2.93%
- Population Healthy Nuclei (%) [5]: 85.07% and 54.63%
- Population Hoechst High Intensity Objects (%) [5]: 0%
- Population Membrane Permeable-Phenotype (%) [5]: 4.29% and 2.68%
- Population Mitochondria Different-Phenotype (%) [5]: 14.16% and 20.54%
- Population Mitotic Cells (%) [5]: 96% and 72.41%
- Population Normal (%) [5]: 100%
- Population Apoptotic (%) [6]: 9.02% and 19.67%
- Population Fragmented Nuclei (%) [6]: 2.19% and 4.66%
- Population Healthy Nuclei (%) [6]: 86.19% and 63.73%
- Population Hoechst High Intensity Objects (%) [6]: 0% and 0.52%
- Population Membrane Permeable-Phenotype (%) [6]: 7.07% and 1.63%
- Population Mitochondria Different-Phenotype (%) [6]: 21.1% and 21.95%
- Population Mitotic Cells (%) [6]: 90.98% and 80.33%
- Population Normal (%) [6]: 100% and 99.48%
- Population Pyknosed Nuclei (%) [6]: 11.62% and 31.61%

Compound: CCCOc1ccc2[nH]cc(C3=CCNCC3)c2n1.Cl
- Population Apoptotic (%) [1]: 32% and 44%
- Population Fragmented Nuclei (%) [1]: 5% and 6%
- Population Healthy Nuclei (%) [1]: 81% and 82%
- Population Hoechst High Intensity Objects (%) [1]: 5% and 4%
- Population Membrane Permeable-Phenotype (%) [1]: 0%
- Population Mitochondria Different-Phenotype (%) [1]: 41% and 52%
- Population Mitotic Cells (%) [1]: 68% and 55%
- Population Normal (%) [1]: 94% and 95%
- Population Pyknosed Nuclei (%) [1]: 12% and 10%
- Population Tubulin-Different-Phenotype (%) [1]: 39% and 21%
- Total Cell Count [1]: 416 and 344
- Population Apoptotic (%) [2]: 43% and 55%
- Population Fragmented Nuclei (%) [2]: 5% and 6%
- Population Healthy Nuclei (%) [2]: 78% and 82%
- Population Hoechst High Intensity Objects (%) [2]: 10% and 4%
- Population Membrane Permeable-Phenotype (%) [2]: 0%
- Population Mitochondria Different-Phenotype (%) [2]: 58% and 76%
- Population Mitotic Cells (%) [2]: 56% and 44%
- Population Normal (%) [2]: 89% and 95%
- Population Pyknosed Nuclei (%) [2]: 15% and 11%
- Population Tubulin-Different-Phenotype (%) [2]: 41%
- Total Cell Count [2]: 446 and 387
- Population Apoptotic (%) [3]: 28% and 35%
- Population Fragmented Nuclei (%) [3]: 10% and 9%
- Population Healthy Nuclei (%) [3]: 76% and 80%
- Population Hoechst High Intensity Objects (%) [3]: 3% and 2%
- Population Membrane Permeable-Phenotype (%) [3]: 0% and 1%
- Population Mitochondria Different-Phenotype (%) [3]: 26% and 29%
- Population Mitotic Cells (%) [3]: 71% and 64%
- Population Normal (%) [3]: 96% and 97%
- Population Pyknosed Nuclei (%) [3]: 12% and 9%
- Population Tubulin-Different-Phenotype (%) [3]: 24% and 14%
- Total Cell Count [3]: 558 and 425
- Population Apoptotic (%) [4]: 39% and 51%
- Population Fragmented Nuclei (%) [4]: 12% and 6%
- Population Healthy Nuclei (%) [4]: 74% and 81%
- Population Hoechst High Intensity Objects (%) [4]: 7% and 3%
- Population Membrane Permeable-Phenotype (%) [4]: 0%
- Population Mitochondria Different-Phenotype (%) [4]: 50% and 63%
- Population Mitotic Cells (%) [4]: 60% and 48%
- Population Normal (%) [4]: 92% and 96%
- Population Pyknosed Nuclei (%) [4]: 12% and 11%
- Population Tubulin-Different-Phenotype (%) [4]: 38% and 34%
- Total Cell Count [4]: 583 and 502
- Population Apoptotic (%) [5]: 17% and 38%
- Population Fragmented Nuclei (%) [5]: 13% and 9%
- Population Healthy Nuclei (%) [5]: 79% and 82%
- Population Hoechst High Intensity Objects (%) [5]: 2% and 1%
- Population Membrane Permeable-Phenotype (%) [5]: 0% and 1%
- Population Mitochondria Different-Phenotype (%) [5]: 15% and 20%
- Population Mitotic Cells (%) [5]: 82% and 61%
- Population Normal (%) [5]: 97% and 98%
- Population Pyknosed Nuclei (%) [5]: 6% and 7%
- Population Tubulin-Different-Phenotype (%) [5]: 12% and 9%
- Total Cell Count [5]: 872 and 657
- Population Apoptotic (%) [6]: 35% and 26%
- Population Fragmented Nuclei (%) [6]: 14% and 13%
- Population Healthy Nuclei (%) [6]: 76% and 80%
- Population Hoechst High Intensity Objects (%) [6]: 6% and 5%
- Population Membrane Permeable-Phenotype (%) [6]: 0%
- Population Mitochondria Different-Phenotype (%) [6]: 41% and 37%
- Population Mitotic Cells (%) [6]: 64% and 73%
- Population Normal (%) [6]: 93% and 94%
- Population Pyknosed Nuclei (%) [6]: 8% and 6%
- Population Tubulin-Different-Phenotype (%) [6]: 23% and 20%
- Total Cell Count [6]: 776 and 733
